This is an account of results in ChEMBL document CHEMBL3872252, “New bithiazolyl hydrazones: Novel synthesis, characterization and antitubercular evaluation” (Bioorg Med Chem Lett, 2017).

The term MIC denotes the lowest concentration that inhibits growth of the organism. Low values mean inhibition by little substance, high ones a need for much substance. Usually GI50 stands for the concentration that inhibits growth by half. The low end stands for greater sensitivity of the cells, the high end for lower sensitivity of the cells. What is called MIC90 is an inhibitory concentration at the 90% level, which refers to growth in some studies and to a panel of isolates in others. The low end stands for higher susceptibility, the high end for lower susceptibility. For orientation: IC50 means the midpoint of a concentration-inhibition curve. Higher therefore signals a need for much substance.

Structures are written as SMILES. In brackets after ≈: the same amount, converted by molar mass. Some results are limits rather than exact numbers.

In data set [1] the test system is Bacillus subtilis. Briefly: Antibacterial activity against Bacillus subtilis. It is filed as functional.
For data set [2], the system named is Escherichia coli. Briefly: Antibacterial activity against Escherichia coli. The format is functional.
Data set [3] has as its system Pseudomonas aeruginosa. Briefly: Antibacterial activity against Pseudomonas aeruginosa. It is filed as functional.
For data set [4], the system named is Staphylococcus aureus. Briefly: Antibacterial activity against Staphylococcus aureus. The format is functional.
Data set [5] in a line: Cytotoxicity against human THP1 cells by MTT assay. The format is toxicity, cell-based, THP-1.
Data set [6] is described as follows: Selectivity index, ratio of GI50 for human HCT116 cells to MIC90 for Mycobacterium bovis BCG ATCC 35743 active stage. The format is toxicity, cell-based, HCT-116. To be noted: read-out: Selectivity Index. The procedure, abridged:
(§1)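 Cytotoxicity was measured on human MCF-7, HCT116 and THP-1 cells by MTT assay, with paclitaxel as reference. GI50 is the concentration inhibiting 50% of cell growth. The selectivity index is GI50 for the given cell line divided by MIC90 for the given mycobacterial strain and stage.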

The subject of data set [7] is Staphylococcus aureus. Kind of data set: Growth inhibition of Staphylococcus aureus at 30 ug/ml. It is filed as functional. To be noted: read-out: GI.
Data set [8] has as its system Bacillus subtilis. Kind of data set: Growth inhibition of Bacillus subtilis at 10 ug/ml. It is filed as functional. As to conditions: read-out: GI.
Data set [9] has as its system Pseudomonas aeruginosa. Briefly: Growth inhibition of Pseudomonas aeruginosa at 3 ug/ml. It is filed as functional. As to conditions: read-out: GI. In short, it runs like this:
(§2)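 Screened against Gram-negative E. coli and P. aeruginosa and Gram-positive S. aureus and B. subtilis. Compound was tested at 3 µg/ml, and the read-out is percent growth inhibition.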

A short description of data set [10]: Selectivity index, ratio of GI50 for human HCT116 cells to MIC90 for Mycobacterium bovis BCG ATCC 35743 dormant stage. It is filed as toxicity, cell-based, HCT-116. As to conditions: read-out: Selectivity Index. The procedure, abridged:
(§3)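 Cytotoxicity was measured on human MCF-7, HCT116 and THP-1 cells by MTT assay, with paclitaxel as reference. The selectivity index is GI50 for the given cell line divided by MIC90 for the given mycobacterial strain and stage.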

Data set [11] is described as follows: Selectivity index, ratio of GI50 for human THP1 cells to MIC90 for Mycobacterium tuberculosis H37Ra ATCC 25177 dormant stage. It is filed as toxicity, cell-based, THP-1. As to conditions: read-out: Selectivity Index. In short, it runs like this:
as §3

A short description of data set [12]: Antitubercular activity against Mycobacterium tuberculosis H37Ra ATCC 25177 active stage infected in human THP1 cells measured on day 8 by nitrate reductase assay. The format is functional, THP-1. To be noted: ATCC 25177, 192 h.
In data set [13] the test system is Bacillus subtilis. Kind of data set: Growth inhibition of Bacillus subtilis at 30 ug/ml. The format is functional. As to conditions: read-out: GI.
A short description of data set [14]: Selectivity index, ratio of GI50 for human MCF7 cells to MIC90 for Mycobacterium bovis BCG ATCC 35743 active stage. It is filed as toxicity, cell-based. As to conditions: read-out: Selectivity Index. The procedure, abridged:
as §1

Data set [15] can be described thus: Selectivity index, ratio of GI50 for human MCF7 cells to MIC90 for Mycobacterium bovis BCG ATCC 35743 dormant stage. It is filed as toxicity, cell-based. To be noted: read-out: Selectivity Index. In short, it runs like this:
as §3

Data set [16] has as its system Escherichia coli. Kind of data set: Growth inhibition of Escherichia coli at 30 ug/ml. The format is functional. To be noted: read-out: GI.
Data set [17] in a line: Selectivity index, ratio of GI50 for human MCF7 cells to MIC90 for Mycobacterium tuberculosis H37Ra ATCC 25177 active stage. The format is toxicity, cell-based. As to conditions: read-out: Selectivity Index. The procedure, abridged: as §1
Data set [18] can be described thus: Antitubercular activity against Mycobacterium tuberculosis H37Ra ATCC 25177 active stage measured on day 8 by XTT reduction menadione based two-fold dilution assay. The format is functional. As to conditions: ATCC 25177, 192 h. The procedure, abridged: (§4)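 M. tuberculosis H37Ra ATCC 25177 was exposed to 0.7–100 μg/mL in two-fold steps (0.7, 1.5, 3.1 … 100). Active stage was read after 8 days and dormant stage after 12 days of incubation. Inhibition was read by XTT reduction menadione assay (XRMA), absorbance 470 nm. MIC90 is the concentration giving ≥90% inhibition (µg/mL).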
For orientation: Tetrazolium dyes change colour on reduction, which living cells bring about.

A short description of data set [19]: Antitubercular activity against Mycobacterium bovis BCG ATCC 35743 active stage measured on day 8 by nitrate reductase based two-fold dilution assay. As to conditions: Mycobacterium tuberculosis variant bovis BCG, ATCC 35743, 192 h. It is filed as functional, Mycobacterium bovis BCG str. ATCC 35743.
Data set [20] is described as follows: Selectivity index, ratio of GI50 for human HCT116 cells to MIC90 for Mycobacterium tuberculosis H37Ra ATCC 25177 dormant stage. It is filed as toxicity, cell-based, HCT-116. To be noted: read-out: Selectivity Index. The procedure, abridged: as §3
Data set [21] in a line: Antitubercular activity against Mycobacterium tuberculosis H37Ra ATCC 25177 dormant stage measured on day 12 by XTT reduction menadione based two-fold dilution assay. The format is functional. As to conditions: ATCC 25177, 288 h. In short, it runs like this: as §4
For data set [22], the system named is Escherichia coli. Briefly: Growth inhibition of Escherichia coli at 10 ug/ml. The format is functional. To be noted: read-out: GI.
The nature of data set [23]: Selectivity index, ratio of GI50 for human THP1 cells to MIC90 for Mycobacterium tuberculosis H37Ra ATCC 25177 active stage. The format is toxicity, cell-based, THP-1. As to conditions: read-out: Selectivity Index. The procedure, abridged: as §1
For data set [24], the system named is Staphylococcus aureus. Briefly: Growth inhibition of Staphylococcus aureus at 10 ug/ml. The format is functional. To be noted: read-out: GI.
A short description of data set [25]: Antitubercular activity against Mycobacterium tuberculosis H37Ra ATCC 25177 dormant stage infected in human THP1 cells measured on day 12 by nitrate reductase assay. To be noted: ATCC 25177, 288 h. The format is functional, THP-1.
Data set [26] deals with Pseudomonas aeruginosa. Kind of data set: Growth inhibition of Pseudomonas aeruginosa at 10 ug/ml. To be noted: read-out: GI. The format is functional.
Data set [27] is described as follows: Selectivity index, ratio of GI50 for human THP1 cells to MIC90 for Mycobacterium bovis BCG ATCC 35743 dormant stage. To be noted: read-out: Selectivity Index. The format is toxicity, cell-based, THP-1. The procedure, abridged:
as §3

Data set [28] can be described thus: Selectivity index, ratio of GI50 for human MCF7 cells to MIC90 for Mycobacterium tuberculosis H37Ra ATCC 25177 dormant stage. It is filed as toxicity, cell-based. To be noted: read-out: Selectivity Index. The procedure, abridged:
as §3

A short description of data set [29]: Selectivity index, ratio of GI50 for human HCT116 cells to MIC90 for Mycobacterium tuberculosis H37Ra ATCC 25177 active stage. It is filed as toxicity, cell-based, HCT-116. As to conditions: read-out: Selectivity Index. In short, it runs like this: as §1
Data set [30] in a line: Selectivity index, ratio of GI50 for human THP1 cells to MIC90 for Mycobacterium bovis BCG ATCC 35743 active stage. The format is toxicity, cell-based, THP-1. As to conditions: read-out: Selectivity Index. In short, it runs like this: as §1
The test system of data set [31] is Pseudomonas aeruginosa. Briefly: Growth inhibition of Pseudomonas aeruginosa at 30 ug/ml. The format is functional. As to conditions: read-out: GI.
In data set [32] the test system is Bacillus subtilis. Briefly: Growth inhibition of Bacillus subtilis at 3 ug/ml. It is filed as functional. To be noted: read-out: GI. The procedure, abridged:
as §2

A short description of data set [33]: Cytotoxicity against human HCT116 cells by MTT assay. The format is toxicity, cell-based, HCT-116.
Data set [34] in a line: Cytotoxicity against human MCF7 cells by MTT assay. It is filed as toxicity, cell-based.
The test system of data set [35] is Escherichia coli. Briefly: Growth inhibition of Escherichia coli at 3 ug/ml. As to conditions: read-out: GI. It is filed as functional. The procedure, abridged:
as §2

In data set [36] the test system is Staphylococcus aureus. Kind of data set: Growth inhibition of Staphylococcus aureus at 3 ug/ml. It is filed as functional. To be noted: read-out: GI. The procedure, abridged:
as §2

The nature of data set [37]: Antitubercular activity against Mycobacterium bovis BCG ATCC 35743 dormant stage measured on day 12 by nitrate reductase based two-fold dilution assay. It is filed as functional, Mycobacterium bovis BCG str. ATCC 35743. To be noted: Mycobacterium tuberculosis variant bovis BCG, ATCC 35743, 288 h.

On to `NC[C@H]1O[C@H](O[C@H]2[C@H](O)[C@@H](O[C@H]3O[C@H](CO)[C@@H](O)[C@H](N)[C@H]3O)[C@H](N)C[C@@H]2N)[C@H](O)[C@@H](O)[C@@H]1O` [KANAMYCIN], for which the minimal inhibitory concentration (MIC) is 1.35 µg/mL (≈ 2.79 µM) against Bacillus subtilis [1], 1.62 µg/mL (≈ 3.34 µM) against Escherichia coli [2], 0.49 µg/mL (≈ 1.01 µM) against Pseudomonas aeruginosa [3] and over 30 µg/mL against Staphylococcus aureus [4].
With `COc1ccc(-c2csc(N/N=C(\C)c3sc(-c4ccccc4)nc3C)n2)cc1`, the concentration for 50% growth inhibition (GI50) in data set [5] (THP1 cells), in data set [33] (HCT116 cells) and in data set [34] (MCF7 cells) was over 100 µg/mL in each case. In addition, the GI90 in data set [5] (thp-1), in data set [33] (hct-116) and in data set [34] (mcf7) was over 100 µg/mL throughout. Also, the selectivity ratio in [6] came out at 7; in data set [10], 7; in data set [11], 14; in data set [14], 7; in data set [15], 7; in [17] it was 15. For the same compound, the selectivity ratio turned out to be 14 in [20]; 15 in [23]; 7 in [27]; 14 in data set [28]; 15 in data set [29]; 7 in data set [30]. For the same compound, the inhibition of growth at 30 µg/mL was 83.7% in the data set on Staphylococcus aureus [7], 82.5% in the data set with Bacillus subtilis [13], 84.6% in the data set on Escherichia coli [16] and 85% in the data set with Pseudomonas aeruginosa [31]. Moreover, the inhibition of growth at 10 µg/mL in the data set with Bacillus subtilis [8] worked out at 66.8%; in the data set on Escherichia coli [22] it was 71.1%; with Staphylococcus aureus [24], 69.2%; in the data set with Pseudomonas aeruginosa [26], 69.9%. Further, the inhibition of growth at 3 µg/mL in the data set with Pseudomonas aeruginosa [9] worked out at 48.7%; with Bacillus subtilis [32], 44.9%; in the data set with Escherichia coli [35], 52.1%; in the data set with Staphylococcus aureus [36], 48.8%. Also, the MIC90 stood at 12.3 µg/mL (≈ 29.3 µM) in data set [12]; 6.87 µg/mL (≈ 16.3 µM) in data set [18]; 13.5 µg/mL (≈ 32.1 µM) in data set [19]; 7.15 µg/mL (≈ 17 µM) in data set [21]; 9.38 µg/mL (≈ 22.3 µM) in data set [25]; 14 µg/mL (≈ 33.3 µM) in [37]. Moreover, the MIC in the data set on Bacillus subtilis [1], against Escherichia coli [2], against Pseudomonas aeruginosa [3] and with Staphylococcus aureus [4] was over 30 µg/mL each time. Also, the IC50 in [18] is 0.078 µg/mL (≈ 0.185 µM); in data set [19], 2.43 µg/mL (≈ 5.78 µM); in [21], 0.075 µg/mL (≈ 0.178 µM); in [37], 2.82 µg/mL (≈ 6.71 µM).
